Measurements taken from ChEMBL document CHEMBL4364323, “Synthesis and biological evaluation of moxifloxacin-acetyl-1,2,3-1H-triazole-methylene-isatin hybrids as potential anti-tubercular agents against both drug-susceptible and drug-resistant Mycobacterium tuberculosis strains” (Eur J Med Chem, 2019).
Converted amounts (≈) assume the structure as drawn.

How the values were obtained:
[1] = Half life in SPF ICR mouse at 100 mg/kg, sc; assay type: ADME, organism-based; conditions: in vivo
[2] = system: Mycobacterium tuberculosis; assay: Antimycobacterial activity against Mycobacterium tuberculosis H37Rv incubated for 7 days by rapid direct susceptibility test; assay type: functional; conditions: 168 h
How it was run: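 Two-fold compound dilutions were mixed with MTB suspension containing 4×10 -3 mg cells per well and incubated at 37 °C in a wet box. MIC was read from the quantity and state of cells in each well under a continuous visual high-magnification system and was re-determined 7 days later.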

CHO = assay: Cytotoxicity against CHO cells assessed as slight change in cell viability at 128 to 4 ug/ml; assay type: cell-based, Cricetulus griseus; conditions: chinese hamster
[3] = Cytotoxicity against African green monkey Vero cells incubated for 72 hrs by MTT assay; assay type: cell-based; conditions: chlorocebus sabaeus
How it was run: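 Compounds were dissolved in DMSO and tested at 128 to 4 μg/mL. VERO cells were grown in MEM with Earle's salts plus 10% FBS at 37 °C, 5% CO2, seeded at 1×10^4 cells/well and allowed to recover 24 h. Cells were then exposed to compound or drug-free medium for 72 h. Viability was read by MTT, and CC50 was calculated by Bliss analysis.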

[4] = Tmax in SPF ICR mouse at 100 mg/kg, sc; assay type: ADME, organism-based; conditions: in vivo
How it was run: (§1)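 Female SPF ICR mice (20-25 g) dosed once at 100 mg/kg by subcutaneous injection. Plasma concentration-time data were collected. Cmax, Tmax, t1/2 and AUC0-inf were taken directly from the experimental data.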

[5] = target: DNA gyrase subunit A/DNA gyrase subunit B (Mycobacterium tuberculosis (strain ATCC 25618 / H37Rv), UniProt P9WG45+P9WG47); assay: Inhibition of Mycobacterium tuberculosis DNA gyrase; assay type: protein-complex assay
Chain of DNA gyrase subunit A/DNA gyrase subunit B (P9WG45 whole entry): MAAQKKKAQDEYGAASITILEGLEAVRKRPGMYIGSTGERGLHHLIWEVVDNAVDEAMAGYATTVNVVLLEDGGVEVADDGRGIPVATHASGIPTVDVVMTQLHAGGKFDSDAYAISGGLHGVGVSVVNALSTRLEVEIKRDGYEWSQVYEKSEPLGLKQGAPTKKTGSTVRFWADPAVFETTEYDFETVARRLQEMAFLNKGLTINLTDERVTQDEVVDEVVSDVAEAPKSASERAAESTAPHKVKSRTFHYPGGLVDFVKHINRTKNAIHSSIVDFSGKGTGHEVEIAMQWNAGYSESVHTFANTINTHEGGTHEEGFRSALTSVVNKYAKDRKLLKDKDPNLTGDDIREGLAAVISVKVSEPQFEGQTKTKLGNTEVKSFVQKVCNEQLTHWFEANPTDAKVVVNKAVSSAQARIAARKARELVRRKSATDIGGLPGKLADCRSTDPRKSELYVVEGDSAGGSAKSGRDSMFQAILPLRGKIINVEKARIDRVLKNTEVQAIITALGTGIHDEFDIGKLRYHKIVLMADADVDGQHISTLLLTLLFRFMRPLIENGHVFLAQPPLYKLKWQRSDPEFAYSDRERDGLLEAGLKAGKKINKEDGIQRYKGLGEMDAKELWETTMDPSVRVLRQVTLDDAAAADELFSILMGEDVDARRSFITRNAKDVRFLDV
Chain of DNA gyrase subunit A/DNA gyrase subunit B (P9WG47 whole entry): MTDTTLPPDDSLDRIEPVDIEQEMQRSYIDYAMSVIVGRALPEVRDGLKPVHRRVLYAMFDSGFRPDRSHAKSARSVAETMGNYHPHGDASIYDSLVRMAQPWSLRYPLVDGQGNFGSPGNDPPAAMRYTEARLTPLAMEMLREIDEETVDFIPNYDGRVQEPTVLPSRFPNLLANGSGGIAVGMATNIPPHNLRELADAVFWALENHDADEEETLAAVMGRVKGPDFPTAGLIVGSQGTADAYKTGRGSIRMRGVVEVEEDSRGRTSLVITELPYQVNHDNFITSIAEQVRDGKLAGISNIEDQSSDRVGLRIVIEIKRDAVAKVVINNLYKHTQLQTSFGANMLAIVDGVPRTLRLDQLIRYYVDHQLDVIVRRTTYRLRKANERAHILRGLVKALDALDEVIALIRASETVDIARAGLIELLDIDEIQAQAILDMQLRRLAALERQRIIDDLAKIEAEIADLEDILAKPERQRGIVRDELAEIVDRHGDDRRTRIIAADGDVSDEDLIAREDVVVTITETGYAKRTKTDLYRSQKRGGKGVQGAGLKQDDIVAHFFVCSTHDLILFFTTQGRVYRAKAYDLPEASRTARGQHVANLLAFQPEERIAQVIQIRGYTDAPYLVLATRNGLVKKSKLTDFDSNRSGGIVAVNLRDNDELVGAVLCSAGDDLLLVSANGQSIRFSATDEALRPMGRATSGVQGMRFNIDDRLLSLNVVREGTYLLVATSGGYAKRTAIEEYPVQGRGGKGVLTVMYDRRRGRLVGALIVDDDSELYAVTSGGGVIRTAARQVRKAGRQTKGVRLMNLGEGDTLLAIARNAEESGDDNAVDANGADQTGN

[6] = Cmax in SPF ICR mouse at 100 mg/kg, sc; assay type: ADME, organism-based; set-up: dose 100 mg/kg, route subcutaneous; conditions: in vivo; how it was run: as §1
[7] = Selectivity index, ratio of CC50 for African green monkey Vero cells to MIC for Mycobacterium tuberculosis H37Rv; assay type: toxicity; conditions: read-out: Selectivity Index
[8] = AUC (0 to infinity) in SPF ICR mouse at 100 mg/kg, sc; assay type: ADME, organism-based; set-up: dose 100 mg/kg, route subcutaneous, time infinity; conditions: in vivo; how it was run: as §1

Row | SMILES | half-life [1] | MIC [2] | Activity (CHO) | CC50 at 72 h [3] | Tmax [4] | IC50 [5] | Cmax [6] | selectivity ratio [7] | AUC(0-inf) [8]
1 | COc1c(N2C[C@H]3CCCN(C(=O)Cn4cc(CN5C(=O)/C(=N/NC(N)=S)c6ccccc65)nn4)[C@H]3C2)c(F)cc2c(=O)c(C(=O)O)cn(C3CC3)c12 | 258 min | 0.12 µg/mL (≈ 0.162 µM) | Toxic | 16 µg/mL (≈ 21.5 µM) | 52 min | 6.73 µM | 1400 ng/mL | 128 | 3270 ng·h/mL
2 | CO/N=C1/C(=O)N(Cc2cn(CC(=O)N3CCC[C@@H]4CN(c5c(F)cc6c(=O)c(C(=O)O)cn(C7CC7)c6c5OC)C[C@@H]43)nn2)c2ccccc21 | 186 min | 0.5 µg/mL (≈ 0.716 µM) | Toxic | 128 µg/mL (≈ 183 µM) | 39 min | 8.59 µM | 3250 ng/mL | 256 | 6440 ng·h/mL
3 | COc1c(N2C[C@H]3CCCN(C(=O)Cn4cc(CN5C(=O)/C(=N/O)c6cccc(F)c65)nn4)[C@H]3C2)c(F)cc2c(=O)c(C(=O)O)cn(C3CC3)c12 | – | 16 µg/mL (≈ 22.8 µM) | – | 16 µg/mL (≈ 22.8 µM) | – | – | – | 1 | –
4 | COc1c(N2CCNC(C)C2)c(F)cc2c(=O)c(C(=O)O)cn(C3CC3)c12 (centres undefined) [GATIFLOXACIN] | – | 0.5 µg/mL (≈ 1.33 µM) | – | 64 µg/mL (≈ 170 µM) | – | 13.3 µM | – | 128 | –
5 | CO/N=C1/C(=O)N(Cc2cn(CC(=O)N3CCC[C@@H]4CN(c5c(F)cc6c(=O)c(C(=O)O)cn(C7CC7)c6c5OC)C[C@@H]43)nn2)c2ccc(C)cc21 | – | 4 µg/mL (≈ 5.61 µM) | – | 64 µg/mL (≈ 89.8 µM) | – | – | – | 16 | –
6 | COc1c(N2C[C@H]3CCCN(C(=O)Cn4cc(CN5C(=O)C(=O)c6ccccc65)nn4)[C@H]3C2)c(F)cc2c(=O)c(C(=O)O)cn(C3CC3)c12 | – | 0.25 µg/mL (≈ 0.373 µM) | – | 32 µg/mL (≈ 47.8 µM) | – | 5.97 µM | – | 128 | –
7 | NNC(=O)c1ccncc1 [ISONIAZID] | – | 0.12 µg/mL (≈ 0.875 µM) | – | – | – | – | – | 1024 | –
8 | COc1c(N2C[C@H]3CCCN(C(=O)Cn4cc(CN5C(=O)C(=O)c6cc(C)ccc65)nn4)[C@H]3C2)c(F)cc2c(=O)c(C(=O)O)cn(C3CC3)c12 | – | 2 µg/mL (≈ 2.93 µM) | – | 64 µg/mL (≈ 93.6 µM) | – | – | – | 32 | –
9 | CO/N=C1/C(=O)N(Cc2cn(CC(=O)N3CCC[C@@H]4CN(c5c(F)cc6c(=O)c(C(=O)O)cn(C7CC7)c6c5OC)C[C@@H]43)nn2)c2ccc(F)cc21 | – | 1 µg/mL (≈ 1.4 µM) | – | 32 µg/mL (≈ 44.6 µM) | – | – | – | 32 | –
10 | CO[C@H]1/C=C/O[C@@]2(C)Oc3c(C)c(O)c4c(O)c(c(/C=N/N5CCN(C)CC5)c(O)c4c3C2=O)NC(=O)/C(C)=C\C=C\[C@H](C)[C@H](O)[C@@H](C)[C@@H](O)[C@@H](C)[C@H](OC(C)=O)[C@@H]1C [RIFAMPIN] | – | 0.06 µg/mL (≈ 0.0729 µM) | – | > 128 µg/mL | – | – | – | > 512 | –
11 | COc1c(N2C[C@H]3CCCN(C(=O)Cn4cc(CN5C(=O)C(=O)c6cccc(F)c65)nn4)[C@H]3C2)c(F)cc2c(=O)c(C(=O)O)cn(C3CC3)c12 | – | 8 µg/mL (≈ 11.6 µM) | – | 32 µg/mL (≈ 46.5 µM) | – | – | – | 4 | –
12 | COc1c(N2C[C@@H]3CCCN[C@@H]3C2)c(F)cc2c(=O)c(C(=O)O)cn(C3CC3)c12 [MOXIFLOXACIN] | – | 0.12 µg/mL (≈ 0.299 µM) | – | – | 27 min | – | 10800 ng/mL | – | 19200 ng·h/mL
13 | COc1c(N2C[C@H]3CCCN(C(=O)Cn4cc(CN5C(=O)/C(=N/NC(N)=S)c6cccc(F)c65)nn4)[C@H]3C2)c(F)cc2c(=O)c(C(=O)O)cn(C3CC3)c12 | – | 8 µg/mL (≈ 10.5 µM) | – | 8 µg/mL (≈ 10.5 µM) | – | – | – | 1 | –
14 | CO/N=C1/C(=O)N(Cc2cn(CC(=O)N3CCC[C@@H]4CN(c5c(F)cc6c(=O)c(C(=O)O)cn(C7CC7)c6c5OC)C[C@@H]43)nn2)c2c(F)cccc21 | – | 16 µg/mL (≈ 22.3 µM) | – | 16 µg/mL (≈ 22.3 µM) | – | – | – | 1 | –
15 | COc1c(N2C[C@H]3CCCN(C(=O)Cn4cc(CN5C(=O)/C(=N/O)c6ccccc65)nn4)[C@H]3C2)c(F)cc2c(=O)c(C(=O)O)cn(C3CC3)c12 | – | 1 µg/mL (≈ 1.46 µM) | – | 32 µg/mL (≈ 46.7 µM) | – | – | – | 32 | –
16 | COc1c(N2C[C@H]3CCCN(C(=O)Cn4cc(CN5C(=O)C(=O)c6cc(F)ccc65)nn4)[C@H]3C2)c(F)cc2c(=O)c(C(=O)O)cn(C3CC3)c12 | – | 1 µg/mL (≈ 1.45 µM) | – | 16 µg/mL (≈ 23.3 µM) | – | – | – | 16 | –
17 | COc1c(N2C[C@H]3CCCN(C(=O)Cn4cc(CN5C(=O)/C(=N/O)c6cc(F)ccc65)nn4)[C@H]3C2)c(F)cc2c(=O)c(C(=O)O)cn(C3CC3)c12 | – | 2 µg/mL (≈ 2.85 µM) | – | 16 µg/mL (≈ 22.8 µM) | – | – | – | 8 | –
18 | COc1c(N2C[C@H]3CCCN(C(=O)Cn4cc(CN5C(=O)/C(=N/NC(N)=S)c6cc(F)ccc65)nn4)[C@H]3C2)c(F)cc2c(=O)c(C(=O)O)cn(C3CC3)c12 | – | 0.25 µg/mL (≈ 0.329 µM) | – | 8 µg/mL (≈ 10.5 µM) | – | 10.5 µM | – | 32 | –
